Measurements from ChEMBL document CHEMBL1128592, “Phenethylthiazolethiourea (PETT) compounds, a new class of HIV-1 reverse transcriptase inhibitors. 1. Synthesis and basic structure-activity relationship studies of PETT analogs” (J Med Chem, 1995).

Key:
[1] = Concentration which reduced the viability of the uninfected MT-4 cells to 50% compared to untreated control cells; settings: MT4
[2] = target: Human immunodeficiency virus type 1 reverse transcriptase (Human immunodeficiency virus 1) (UniProt Q72547); assay: Concentration which reduced the cytopathic effect of HIV-1 in MT-4 infected cells; type: functional, cell-based
Summary of the method: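 MT4 cells at 2 × 10⁵ cells/mL in RPMI 1640 with 10% FCS, penicillin and streptomycin (2 × 10⁴ cells/well). Compounds added from DMSO stocks diluted in medium (final DMSO ≤1%), then HIV-1 IIIB at 10 TCID₅₀/well. After 6 days in CO₂, surviving cells read by XTT. ED₅₀ is the concentration reducing virus cytopathic effect, mean of at least two experiments.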

[3] = target: Human immunodeficiency virus type 1 reverse transcriptase (Human immunodeficiency virus 1, UniProt Q72547); assay: Inhibition of HIV-1 reverse transcriptase using rCdG as template and dGTP as substrate

SMILES	CD50 [1] [µM]	ED50 [2] [nM]	IC50 [3] [nM]
CC(C/N=C(\S)Nc1nccs1)c1ccccc1 (centres undefined)	108	1200	
CC(CNC(=S)Nc1nccs1)c1ccccc1 (centres undefined)			450
O=C(O)c1csc(/N=C(\S)NCCc2ccccc2)n1	> 325	> 10000	> 10000
CCc1csc(NC(=S)NCCc2ccccc2)n1	> 340	700	600
CCCOc1cccc(CCNC(=S)Nc2nccs2)c1	75	2200	200
Fc1cccc(Cl)c1CCNC(=S)Nc1nccs1	111	50	6
CCOc1cccc(F)c1CCNC(=S)Nc1ccc(Br)cn1	50	20	6
CCOc1cccc(F)c1CCNC(=S)Nc1ccc(C)cn1	60	200	4.5
CN(CCc1ccccc1)/C(S)=N\c1nccs1	29	> 10000	> 10000
CN(/C(S)=N/CCc1ccccc1)c1nccs1	65	10000	1500
CCc1cc(NCc2nc3c(Cl)ccc(Cl)c3o2)c(O)nc1C [L-697661]	114	65	100
CCc1csc(NC(=S)NCCc2c(F)cccc2F)n1	> 305	80	5.5
Fc1cccc(F)c1CCNC(=S)Nc1nccs1	33	20	10
Fc1cccc(F)c1CCNC(=S)Nc1ccc(Br)cn1			1
CC(Cc1ccccc1)/N=C(\S)Nc1nccs1 (centres undefined)	87	> 10000	> 10000
S=C(NCCc1ccccc1)Nc1nc2ccccc2s1		1100	200
COc1ccc(CCNC(=S)Nc2nccs2)cc1	68	5500	350
COc1ccc(OC)c(CCNC(=S)Nc2nccs2)c1	86	400	200
CCCc1csc(NC(=S)NCCc2ccccc2)n1	> 330	1600	350
S=C(NCCCc1ccccc1)Nc1nccs1	> 360	> 10000	4500
Cn1cccc1CC/N=C(\S)Nc1nccs1	143	> 10000	1900
S=C(NCc1ccccc1)Nc1nccs1	120	> 10000	1200
CC(C)Oc1cccc(CCNC(=S)Nc2nccs2)c1	16	400	400

SMILES	CD50 [1] [µM]	ED50 [2] [nM]	IC50 [3] [nM]
Cc1ccccc1CCNC(=S)Nc1nccs1	72	950	80
Cc1cn([C@H]2C[C@H](N=[N+]=[N-])[C@@H](CO)O2)c(=O)[nH]c1=O		7	
S=C(NCCc1ccccc1)Nc1ccccn1		200	20
O=C(NCCc1ccccc1)Nc1nccs1	113	> 10000	> 10000
S=C(NCCc1cccnc1)Nc1nccs1	83	6400	> 10000
CC(C)c1csc(NC(=S)NCCc2ccccc2)n1	> 330	1300	200
CCOC(=O)c1csc(NC(=S)NCCc2ccccc2)n1	60	500	200
N#Cc1csc(NC(=S)NCCc2ccccc2)n1		200	200
Oc1ccccc1CCNC(=S)Nc1nccs1	100	4000	1100
S=C(NCCc1ccco1)Nc1nccs1	89	5200	650
S=C(NCCc1ccncc1)Nc1nccs1	113	> 10000	> 10000
S=C(NCCc1cccc(Oc2ccccc2)c1)Nc1nccs1	14	2800	1100
S=C(NCCc1ccccc1)Nc1nccs1		1300	900
Fc1cccc(CCNC(=S)Nc2nccs2)c1	78	250	150
Cc1ccc(NC(=S)NCCc2ccccn2)nc1	73	300	50
S=C(NCCc1ccccc1)Nc1cc[nH]n1	122	> 10000	> 10000
[N-]=[N+]=Nc1ccccc1CC/N=C(\S)Nc1nccs1	92	100	
Fc1ccc(CCNC(=S)Nc2nccs2)cc1	78	3300	1000
Cc1ccc(NC(=S)NCCc2c(F)cccc2F)nc1	> 325	10	3
COc1cccc(CCNC(=S)Nc2nccs2)c1	143	600	150
S=C(NCCc1ccccc1)Nc1ncccc1Br	297	> 10000	> 10000
S=C(NCCc1ccccn1)Nc1nccs1	76	1300	200
Fc1ccccc1CCNC(=S)Nc1nccs1	75	100	60

SMILES	CD50 [1] [µM]	ED50 [2] [nM]	IC50 [3] [nM]
S=C(NCCc1ccccc1)Nc1nncs1		5300	1900
COc1ccc(Br)cc1CCNC(=S)Nc1nccs1	94	50	30
S=C(NCCc1ccccc1Cl)Nc1nccs1	100	400	600
CCOc1cccc(F)c1CCNC(=S)Nc1nccs1	37	200	10
Cc1ccc(NC(=S)NCCc2ccccc2)nc1		150	30
CCCCCCOc1cccc(CC/N=C(\S)Nc2nccs2)c1	8	> 10000	> 10000
COc1cccc(F)c1CCNC(=S)Nc1nccs1	51	300	10
COc1ccccc1CCNC(=S)Nc1nccs1	102	400	40
[N-]=[N+]=Nc1ccccc1CCNC(=S)Nc1nccs1			30
FC(F)(F)c1csc(NC(=S)NCCc2ccccc2)n1	9	500	550
Fc1cccc(F)c1CC/N=C(\S)Nc1ccc(Br)cn1	67	10	
S=C(NCCc1ccccn1)Nc1ccc(Br)cn1		20	
S=C(NCCc1ccccc1)Nc1ncc(Cl)s1	15	2700	2400
O=[N+]([O-])c1ccccc1CCNC(=S)Nc1nccs1	123	1100	150
Cc1ccnc2c1NC(=O)c1cccnc1N2C1CC1		150	
CCCCc1csc(NC(=S)NCCc2ccccc2)n1	313	1300	2500
COc1cccc(OC)c1CCNC(=S)Nc1nccs1	37	90	90
S=C(NCCc1ccccc1)Nc1ccc(Br)cn1		50	15
N#Cc1csc(NC(=S)NCCc2c(F)cccc2F)n1	10	30	6
S=C(NCCc1ccccc1)Nc1cnccn1	> 390	> 10000	3900
CCOc1cccc(CCNC(=S)Nc2nccs2)c1	91	150	60
CC(C)=CCN1Cc2cc(Cl)cc3[nH]c(=S)n(c23)C[C@@H]1C		250	200
Cc1csc(NC(=S)NCCc2ccccc2)n1	> 360	400	100
